# Screens (PubChem)
# A selection: hits, their analogues and other compounds. The true share with any hit is near 2.3%.
# Apaf-1 inh: human Apaf-1 inhibition; inhibition, % at 20 µM; O14727; reconstituted apoptosome caspase-3 activity, DEVD-Rh110 fluorescence; actives 0.71% (n = 330,000); active = inhibition of at least 40% at 20 µM
#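 detection = Rh110 fluorescence intensity | test system = biochemical Apaf-1 apoptosome reconstitution | also added = cytochrome c and DEVD-Rh110 substrate | schedule = 30 min plus 50 min, RT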
# PAFAH2 FP inh: inhibitors of human PAFAH2 | Q99487 | recombinant PAFAH2, FP-rhodamine activity probe, fluorescence polarization | inhibition, % at 3.39 µM | actives 0.99% (n = 340,000);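 active = inhibition above the mean over all tested compounds plus 3 SD, cut at about 30% in these data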;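 also: inhibitors block probe labeling of enzyme so polarization drops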
# PAFAH1B3 inh: PAFAH1B3 (human) inhibition. Q15102. recombinant PAFAH1B3, FP-rhodamine probe, fluorescence polarization. inhibition, % at 3.39 µM. actives 0.28% (n = 340,000). AID 492972;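 active = inhibition above the screen-wide average of all tested compounds plus 3 SD, cut at about 25% in these data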
# Target sequence (Q15102 whole entry, looked up): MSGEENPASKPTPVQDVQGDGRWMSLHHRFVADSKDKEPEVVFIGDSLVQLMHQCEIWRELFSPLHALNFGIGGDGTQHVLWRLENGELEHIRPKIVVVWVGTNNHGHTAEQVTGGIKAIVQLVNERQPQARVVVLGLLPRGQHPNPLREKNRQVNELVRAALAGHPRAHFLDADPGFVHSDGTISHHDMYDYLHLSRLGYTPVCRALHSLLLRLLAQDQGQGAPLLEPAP
# PAFAH1B2 FP inh: inhibitors of human PAFAH1B2; recombinant PAFAH1B2, FP-rhodamine activity probe, fluorescence polarization; inhibition, % at 3.39 µM; actives 1.2% (n = 340,000);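 active = inhibition above the mean of all tested compounds plus 3 SD, cut at about 24% in these data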
# Target sequence (P68402 whole entry, looked up): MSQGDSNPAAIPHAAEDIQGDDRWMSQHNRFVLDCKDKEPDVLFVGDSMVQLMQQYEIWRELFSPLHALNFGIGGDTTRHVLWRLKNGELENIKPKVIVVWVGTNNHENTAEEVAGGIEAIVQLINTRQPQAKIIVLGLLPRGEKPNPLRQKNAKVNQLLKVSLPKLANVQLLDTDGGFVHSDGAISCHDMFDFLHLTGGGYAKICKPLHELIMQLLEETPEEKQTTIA
# TDP2 absorb: blocks human TDP2 phosphodiesterase activity; recombinant TDP2, T5PNP hydrolysis, p-nitrophenol absorbance 415 nm; inhibition, % at 12.8 µM; actives 0.34% (n = 370,000); AID 720702;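 active = inhibition above the mean of all tested compounds plus 3 SD, set per campaign, cut at about 25% in these data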
#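 Read-out basis: percent inhibition. System: recombinant human TDP2. Buffer or medium: Mg2+-containing Tris-HCl buffer, pH 7.5. Repeats: single replicate. Timing: reaction 2 h, 37 °C. Benchmarks: high control without enzyme, low control DMSO plus TDP2. Probe or stimulus: 5 mM T5PNP. Doses: 12.8 µM only. Measured by: epi absorbance of p-nitrophenol freed from T5PNP by hydrolysis.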
# Numbers stand for hits; – = inactive; · = not tested or not shown.
SMILES,Apaf-1 inh,PAFAH2 FP inh,PAFAH1B3 inh,PAFAH1B2 FP inh,TDP2 absorb
COC(=O)c1cc2c(c3c4cc(F)ccc4n(S(=O)(=O)c4ccc(C)cc4)c13)C(=O)N(Cc1ccc(N(C)C)cc1)C2,·,·,·,·,–
O=[N+]([O-])c1cc(CN2CCCC2)c2cccnc2c1O,·,36.0,–,–,·
O=C(c1ccc2c(c1)OCO2)N1CCC(Oc2cccnc2)CC1,·,·,·,·,–
Cc1ccc(-c2cc(-c3nnc(SCC(=O)Nc4nccs4)n3N)[nH]n2)cc1,·,·,·,·,–
CCOCC(O)CSCc1ccc(Cl)cc1 (stereo not drawn),–,–,–,25.6,–
C[C@@H]1ON(C)[C@H]2C[C@H]3c4cc(-c5ccc(F)cc5)ccc4CCN3C[C@@H]12,·,·,·,·,–
CCN1C(=O)N/C(=C/c2cc(C)n(Cc3ccccc3)c2C)C1=O,–,–,–,82,–
NC(=S)N=Nc1c(O)n(CCCl)c2ccc(Br)cc12,–,–,–,32,–
CC(C)C[C@H](NC(=O)C1CC1)C(=O)N1CCC[C@H]1C(=O)NCc1ccccc1,·,·,·,·,–
O=C(CC1CCCC1)N1CC[C@H]2[C@H](CCCN2Cc2ccc(F)cc2)C1,·,·,·,·,–
C#CCOCCOCCOCCNc1nc(N2CCN(C(=O)CCCCCCCCCCNC(=O)[C@H](CCCCN)n3cc(CCCC(=O)O)nn3)CC2)nc(N2CCN(C(=O)CCCCCCCCCCNC(=O)[C@H](CCCN=C(N)N)n3cc(C[C@@H](C)CC)nn3)CC2)n1,76,–,–,–,·
N/C(=N\OC(=O)CCC1CCCC1)c1ccc([N+](=O)[O-])cc1,–,–,–,29,–
O=C(Cc1ccc(Cl)cc1)NNC(=O)C(=O)NC1CCCCC1,–,–,–,27,–
CCOC(=O)[C@]12CCCC=C1N(Cc1ccc(OC)cc1)C(=O)[C@@H]2CC(=O)NCc1cccc2ccccc12,·,·,·,·,–
COc1ccc(S(=O)(=O)CC(=O)c2cc3cccc(C)c3oc2=O)cc1,–,–,–,–,·
O=C(Nc1cccc([N+](=O)[O-])c1)OCc1ccc2c(c1)OCO2,·,·,·,·,–
Cc1cnc(C(=O)OCC(=O)Nc2ccc(C)c(S(=O)(=O)N3CCCCCC3)c2)cn1,–,–,–,–,–
CCN(C1CCCCC1)S(=O)(=O)c1ccc(S(=O)(=O)N2CCN(CCC#N)CC2)cc1,–,–,–,25,–
Cc1ccc(C2OC34CCCCCC3C(C#N)(C(=N)O4)C2(C#N)C#N)cc1 (stereo not drawn),–,–,–,–,–
Cc1cccc(-c2cccc3c4c([nH]c23)[C@@H]2C[C@H](N(C)C(=O)C3CCCCC3)[C@H]([C@H](C)O)CN2CC4)c1,·,·,·,·,–
COC(=O)[C@H](C(C)C)N(CCc1cn(CC2CCCCC2)nn1)S(=O)(=O)c1ccccc1Br,·,·,·,·,–
Nc1ccc(CSc2ccc(Cl)cc2)cc1,–,–,–,39.0,–
CC(C)(CO)NC(=O)C12CC3CC(CC(Br)(C3)C1)C2,–,–,–,26.1,–
Cc1ccc(/C=N/NS(=O)(=O)c2ccc([N+](=O)[O-])cc2)o1,–,–,–,–,–
CC(C)c1cc2c(c(O)c1O)[C@@]13CCCC(C)(C)C1CC2OC3=O (stereo partly drawn),–,61.0,–,54.0,–
SMILES,Apaf-1 inh,PAFAH2 FP inh,PAFAH1B3 inh,PAFAH1B2 FP inh,TDP2 absorb
CC12CC3CC(C)(C1)CC(C(=O)N1CCN(C(=O)c4ccco4)CC1)(C3)C2,–,–,–,35.5,–
Cc1c(NS(=O)(=O)c2cccc(C(=O)NCc3ccccc3Cl)c2)c(=O)n(-c2ccccc2)n1C,–,–,–,–,–
CCOC(=O)N(C)[C@H]1C[C@H]2c3cc(-c4ccccc4C)ccc3CCN2C[C@H]1[C@H](C)O,·,·,·,·,–
COc1ccc(C(=O)O/N=C(/c2cccs2)C(C)(C)C)cc1,–,–,–,–,–
CCCCSc1nc(O)c(C2OC(=O)c3c2ccc(OC)c3OC)c(=O)n1C (stereo not drawn),–,–,–,–,–
O=C(CSc1nnc(-c2ccco2)c(-c2ccco2)n1)c1ccccc1,–,33,–,–,–
COc1ccc(NC(=O)CCCCCN2C(=O)c3cccc([N+](=O)[O-])c3C2=O)c(OC)c1,40.9,–,–,–,–
Cc1ccc(C)c(Cn2nnc3c(=O)[nH]c(C(=O)NCC4CCCO4)nc32)c1 (stereo not drawn),–,–,–,67.0,–
CCOC(=O)N1CCN(C(=O)C[C@H]2C[C@@]3(C(=O)OC)C(=C[C@H](C(C)C)O[C@@H]3C3CC3)N(Cc3ccc(Cl)cc3Cl)C2=O)CC1,·,·,·,·,–
Cc1cc(=O)[nH]c(SCC(=O)C23CC4CC(CC(C4)C2)C3)c1C#N,–,49.0,–,63.1,–
N#Cc1c(N)sc(=S)c2c1CCCCC2,–,45,–,–,–
COC(=O)C1CN(C2CC2)CCS(=O)(=O)N1Cc1cn(Cc2ccccc2)nn1 (stereo not drawn),·,·,·,·,–
CC(/C=C1\SC(=S)N(NS(=O)(=O)c2ccccc2)C1=O)=C\c1ccccc1,–,–,–,39,–
FC(F)(F)Oc1cccc(Cn2ccc3ccc(-c4ccc5ccn(Cc6ccccc6)c5c4)cc32)c1,·,·,·,·,–
CCCC/C=C1/[C@@H](CC)N(Cc2ccc(OC)cc2OC)C2=N[C@@H](c3ccccc3)CC(=O)N21,·,·,·,·,–
O=C(O)c1cccc(N2C(=O)/C(=C/c3ccc(SCc4ccc(Cl)cc4)o3)SC2=S)c1,·,–,–,34,–
CC(C)(C)OC(=O)NC1CCN(c2nc(-c3ccc(Br)cc3)cs2)CC1,·,·,·,·,–
CSc1ccccc1N=Cc1nc(-c2ccccc2)oc1O,–,–,–,–,–
CC(CNS(=O)(=O)c1ccc2c(c1)NC(=O)CCS2)c1ccccc1 (stereo not drawn),–,–,–,39,–
CSc1n[nH]c2nc3c(c(=O)n12)C1(CCCCC1)Cc1ccccc1-3,–,44.5,–,91.4,–
CC(C)CCNC(=O)Cc1c(C(=O)O)[nH]c2ccc(Cl)cc12,–,–,–,50,–
O=C(COC(=O)CCSc1ccccc1)Nc1ccc(F)cc1Cl,–,–,–,–,–
COc1cc(/C=N/NC(=O)[C@H](Cc2c[nH]c3ccccc23)NC(=O)OCC(C)C)cc([N+](=O)[O-])c1O,–,–,–,24.4,–
COc1ccc(CN2CCC(CNC(=O)NC(C)C)CC2)cc1,·,·,·,·,–
O=C(O)c1ccccc1NS(=O)(=O)c1ccc(N/N=C/c2cccc(O)c2O)c([N+](=O)[O-])c1,·,63.3,47.9,44.0,–
SMILES,Apaf-1 inh,PAFAH2 FP inh,PAFAH1B3 inh,PAFAH1B2 FP inh,TDP2 absorb
O=C(COC(=O)Cc1ccc(Br)cc1)NC12CC3CC(CC(C3)C1)C2,–,–,–,38.3,–
Clc1ccc(-c2nnc(SCc3cccc4ccccc34)n2Cc2ccco2)cc1,·,·,·,·,–
O=C(COC(=O)c1ccc(S(=O)(=O)N2CCCCC2)cc1)NCc1ccc(F)cc1,–,–,–,–,–
COc1cc2c(cc1NC(=O)CSc1nnc(-c3ccccc3C)n1Cc1ccco1)oc1ccccc12,·,·,·,·,–
COc1ccc(-c2nnc(SCC(=O)Nc3ccc(S(=O)(=O)Nc4cc(C)nc(C)n4)cc3)n2-c2ccc(OC)cc2)cc1,·,·,·,·,–
O=C(CSc1nc2ccccc2s1)NCc1cc([N+](=O)[O-])ccc1O,–,–,–,29,–
O=C(c1ccco1)N1CCN(C(=O)C23CC4CC(CC(C4)C2)C3)CC1,–,–,–,–,–
COc1ccc(-n2c(SCC(=O)Nc3cc(C)c(NC(=O)c4ccccc4)cc3OC)nnc2-c2ccccc2F)cc1,·,·,·,·,–
CC(C)N(C(=S)NCc1ccccc1)c1ccccc1,–,–,–,28.7,–
C[C@H]1[C@@H](NC(=O)c2cccc(N(C)C)c2)CC[C@@]23CCCN2C(=O)CCC[C@@H]13,·,·,·,·,–
